Source: PubChem BioAssay (several laboratories)
Sampled rows, rich in hits. Any-hit rate of the full collection: about 3.1%.
CTSL1 counter – Fasciola hepatica cathepsin L1 inhibitors, primary screen, counter-screen for PFM18AAP inhibitor project, biochemical, QFRET, fluorogenic peptide substrate; recombinant F. hepatica cathepsin L1, Z-Leu-Arg-MCA fluorescence; inhibition, % at 5.96 µM; 0.49% of 300,000 active; AID 1906, 2009;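 active = inhibition above the mean of all tested compounds plus 3 SD, set per screening campaign, cut at about 17% in these data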;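 note: 0% = plate median of test compound wells and 100% = 1 µM Z-Phe-Ala-diazomethylketone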
core dimer inh – inhibitors of HCV core protein dimerization, primary screen, biochemical, TR-FRET, high-throughput | TR-FRET GST/Flag-core106 dimerization, 1536-well | inhibition, % at 5 µM | 0.33% of 300,000 active;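 active = inhibition above the mean of all tested compounds plus 3 SD, set per screening campaign, cut at about 45% in these data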
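Assay system: GST-tagged and Flag-tagged HCV core protein residues 1-106 / Times: compound-protein-antibody incubation 4 h at 22.5 °C / Signal: time-resolved FRET, ex 340 nm, em 617 and 671 nm / Evaluation: % inhibition based on acceptor/donor emission ratio / Benchmarks: wells lacking GST-core106 and wells with excess unlabelled core106 / Repeats: singlicate, one well per compound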
PP1 inh – PP1-alpha phosphatase inhibitors, primary screen, counter-screen for PP5 inhibitor project, biochemical, fluorescence, OMFP substrate, single point | purified PP1alpha | 0.9% of 320,000 active | inhibition, % at 6.7 µM;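 active = inhibition above the mean inhibition of all tested compounds plus 3 SD, computed separately for each screening campaign, cut at about 15% in these data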
Target sequence (P62136 whole entry, looked up): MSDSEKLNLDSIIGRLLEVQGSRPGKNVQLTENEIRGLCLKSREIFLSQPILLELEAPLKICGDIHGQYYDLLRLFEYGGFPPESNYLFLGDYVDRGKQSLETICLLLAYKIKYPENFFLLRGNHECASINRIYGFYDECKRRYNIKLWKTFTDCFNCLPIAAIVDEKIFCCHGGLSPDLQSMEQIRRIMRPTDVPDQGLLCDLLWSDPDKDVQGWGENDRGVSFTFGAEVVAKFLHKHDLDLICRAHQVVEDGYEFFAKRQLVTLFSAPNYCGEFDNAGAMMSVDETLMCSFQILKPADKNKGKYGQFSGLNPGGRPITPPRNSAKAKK
Myeloid diff 2 – induction of myeloid progenitor differentiation, primary screen, cell-based, flow cytometry, MLPCN library; ER-HoxA9 myeloid progenitors, lysozyme-GFP differentiation; calls only at 10 µM; 1% of 360,000 active; AID 624256, 2012;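 active = normalized GFP-positive differentiation at or above the plate's own cutoff, the solvent-only control mean plus 3 SD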;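 note: cells exposed to compound for four days before flow analysis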
NadD block – inhibitors of S. aureus NadD, primary screen, biochemical, colorimetric, uHTS. Nicotinate-nucleotide adenylyltransferase NadD (Staphylococcus aureus N315). purified NadD enzyme, colorimetric absorbance read-out. inhibition, % at 20 µM. 0.78% of 360,000 active. AID 602399, 2012; in the data active = inhibition above about 26%
PP5 inh – PP5 phosphatase inhibitors, primary screen, biochemical, fluorescence; Serine/threonine-protein phosphatase 5 (Homo sapiens), P53041; purified PP5c, OMFP substrate fluorescence; inhibition, % at 6.7 µM; 0.18% of 320,000 active;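 active = inhibition above the campaign's mean inhibition across all tested compounds plus 3 SD, cut at about 9.5% in these data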;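 note: 0% = DMSO only and 100% = 100 µM cantharidin control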
Starred values were filed as active, the others as inactive; i = inactive; x = not tested or not shown; + = active, no number; ! = a repeat was not active.

SMILES | CTSL1 counter | core dimer inh | PP1 inh | Myeloid diff 2 | NadD block | PP5 inh
Cc1ccc(S(=O)(=O)N2CCN(C(=O)c3ccccc3)CC2)cc1 | 1 | 2 | 6 | + | -5 | -1
O=C(Nc1ccc([N+](=O)[O-])cc1)c1cc(Cl)sc1Cl | 2 | -2 | -2 | + | -5 | -1
CCC(=O)N1CCCc2cc(S(=O)(=O)N3CCN(c4ccccc4F)CC3)ccc21 | 2 | 19 | 0 | + | -3 | 2
CC(C)C(NS(=O)(=O)c1ccc2c(c1)oc(=O)n2C)C(=O)N1CCN(Cc2ccccc2)CC1 (centres undefined) | 47* | 0 | -7 | i | -1 | 0
CCOC(=O)/C(=C\C=C1/Sc2cc(OCC)c(OCC)cc2N1CC)C(C)=O | 6 | -22 | -2 | + | -6 | 0
CC(=O)Nc1sc2c(c1C#N)CCN(Cc1ccccc1)C2 | 1 | -8 | -1 | i | 0 | 1
Cc1ccc2c(CC(=O)OCc3cc(=O)n4c(n3)sc3ccccc34)coc2c1 | -2 | 90* | 7 | i | 10 | 3
Cc1ccc(S(=O)(=O)N2CCOCC2)cc1C(=O)N1CCN(c2ncccn2)CC1 | x | x | x | i | -6 | x
O=C(NNC(=O)c1ccc([N+](=O)[O-])o1)c1ccccc1 | 1 | -6 | -2 | + | -4 | 1
COc1ccc(-c2ccc(-c3noc(-c4ccco4)n3)c(OC)n2)cc1 | 1 | 6 | 16* | i | 7 | -1
CN(C)c1ccc(N=Cc2nc(-c3ccccc3)oc2OC(=O)c2cccc(Br)c2)cc1 | 24* | -11 | -1 | i | 13 | 1
Cc1ccccc1-c1cccc([C@@H]2C[C@H]3[C@H](CON3C)CN2C(=O)C(C)(C)C)c1 | x | x | x | i | 4 | x
Cc1[nH]c2ccccc2c1C(=O)COC(=O)C1CC(=O)N(Cc2ccco2)C1 (centres undefined) | -49 | -1 | -2 | i | 3 | 2
NNC(=O)c1[nH]c2ccc([N+](=O)[O-])cc2c1-c1ccccc1 | 4 | 11 | 6 | i | 4 | 2
COC(=O)C(C)N(C#N)c1nc(NC(C)C)nc(SC)n1 (centres undefined) | 32* | 1 | -5 | i | 0 | -2
COc1ccc(N2CCN(C(=O)c3ccc4c(c3)NC(=O)C(CSCc3cccc(F)c3)N4)CC2)cc1 (centres undefined) | 1 | 34 | 33* | x | x | 3
Cc1ccnc(N/C=C(/NC(=O)c2ccccc2)C(=O)NN)n1 | 16 | -2 | -1 | i | -4 | 3
COc1cc(/C=C(\NC(=O)c2ccccc2)C(=O)Nc2nccs2)ccc1OC(C)=O | -5 | -1 | -3 | i | -3 | -1
NC(=O)CC(NC(=O)c1ccccc1)c1ccc(N2CCC(Cc3ccccc3)CC2)c([N+](=O)[O-])c1 (centres undefined) | 3 | 16 | 17* | i | -3 | 5
CC(C)N(C(=O)[C@H]1C[C@H](CC(=O)NCCCN(C)C)C(=O)N2CCc3c([nH]c4cc(-c5ccco5)ccc34)[C@]12C)C(C)C | x | x | x | i | -2 | x
CCOc1ccc(NC(=O)CN(C)C(=O)CCCn2c(=O)oc3ccccc32)cc1OCC | 7 | -4 | -7 | i | 0 | 0
COc1cc(N=Nc2ccc(C(=O)N(C)C)cc2)c(C)cc1N | x | x | x | i | 3 | x
COc1cc(NS(=O)(=O)c2ccc(C)cc2)c2c(c1N)C(=O)c1ccccc1C2=O | x | x | x | + | 15 | x
Cc1cccc(C(=O)N[C@H](C(=O)NCCc2ccc(S(N)(=O)=O)cc2)C(C)C)c1 | 0 | 8 | -2 | i | -6 | 1
Cc1c2c(=O)n(-c3nc4ccccc4s3)nc-2cc(O)n1Cc1ccccc1 | x | x | x | i | 42* | x
SMILES | CTSL1 counter | core dimer inh | PP1 inh | Myeloid diff 2 | NadD block | PP5 inh
CCOC(=O)c1c(-c2ccco2)csc1NC(=O)CSc1nnc(N)s1 | 7 | 48* | 4 | i | 9 | 2
N#C/C(=C\c1ccc(Cl)cc1)c1nc(-c2ccco2)cs1 | -3 | 1 | -2 | + | 19 | 2
COc1ccc(Cl)cc1C(=O)NNC(=O)c1[nH]c(C)c(C(C)=O)c1C | x | x | x | i | 7 | x
CNC(=O)c1ccc(-c2sc3nc(N4CCOCC4)c4c(c3c2N)CC(C)(C)OC4)o1 | 7 | -55 | 2 | i | 0 | 3
O=C(O)CCCCCN1C(=O)/C(=C\c2ccc(-c3ccc(Cl)cc3)o2)SC1=S | 0 | 4 | -3 | + | 8 | -2
CCCCNC(=O)C[C@@H]1C[C@@]2(C(=O)OC)CC(C)(C)CC=C2N(Cc2ccc3c(c2)OCO3)C1=O | x | x | x | i | x | x
CCN1CCc2c(C#N)c(N3CCCCC3)nc(N3CCOCC3)c2C1 | 18* | 5 | -3 | i | -7 | 3
C=C(C)[C@@H]1CC=C(CN2CCN(Cc3ccccc3)CC2)CC1 | -1 | -14 | 2 | i | -9 | 4
CCOC(=O)C1=C(O)c2ccccc2C(=O)/C1=C\c1ccc(CC)cc1 | -3 | -8 | 1 | + | 5 | 2
CC(C)(C)c1ccc(C(=O)NNC(=O)CCc2ccccc2)cc1 | -2 | -2 | -3 | + | -2 | -2
Cc1ccc(S(=O)(=O)CCSc2nc(C)cc(C(F)(F)F)c2C#N)cc1 | 13 | 13 | 0 | + | 1 | 1
COc1ccc(-n2c(COc3ccc(C)cc3)nnc2SCC(=O)O)cc1 | -8 | 8 | 3 | i | 3 | 1
O=C(COC(=O)C1C2CC3OC(=O)C1C3C2)Nc1ccc(Cl)cc1 (centres undefined) | 6 | 6 | -2 | x | -3 | 0
CC(C)(C)OC(=O)C[C@@H]1C/C=C\C[C@H](CC(=O)N(CCO)Cc2ccccc2)C(=O)N[C@H](Cc2ccccc2)COC1=O | x | x | x | i | -3 | x
COc1ccc(NC(=O)Cc2nnc(SCC(=O)NC3CCCC3)n2C)cc1 | -1 | -16 | 3 | i | 3 | 2
CCCCN(C(=O)CSc1nc2ccccc2n1CC)C1CCS(=O)(=O)C1 (centres undefined) | x | x | 1 | i | 3 | 0
